Values after ≈ are worked out from the molar mass of the structure shown.
Columns and labels:
[1] = Selectivity index, ratio of TC50 for MDCK cells to IC50 for Influenza A virus A/hanfang/359/95(H3N2); type: toxicity, cell-based; settings: dog, read-out: Selectivity Index
Summary of the method: (§1)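 Selectivity index = TC50 (MDCK, 48 h visual cytotoxicity) / IC50 from the 40 h CPE-inhibition assay for the given strain.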

Influenza A virus [2] = test: Antiviral activity against Influenza A virus A/hanfang/359/95(H3N2) infected in MDCK cells assessed as inhibition of virus-induced cytopathicity after 40 hrs; type: functional, organism-based
Summary of the method: (§2)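 CPE reduction in MDCK cells: cells grown 24 h at 37 °C, 5% CO2, then infected and held 2 h at 37 °C before the inoculum was removed. Threefold serial drug dilutions (8 levels from 20 mg/mL DMSO stocks) were added and incubated 40 h at 37 °C. CPE inhibition was scored against cell and virus controls to give IC50. Ribavirin and oseltamivir were the controls.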

[3] = Selectivity index, ratio of TC50 for MDCK cells to IC50 for Influenza A virus (A/FM/1/1947(H1N1)); type: toxicity, cell-based; settings: dog, read-out: Selectivity Index; summary of the method: as §1
Influenza A virus [4] = test: Antiviral activity against Influenza A virus (A/FM/1/1947(H1N1)) infected in MDCK cells assessed as inhibition of virus-induced cytopathicity after 40 hrs; type: functional, organism-based; settings: A/Fort Monmouth/1/1947(H1N1); summary of the method: as §2
[5] = Cytotoxicity against MDCK cells after 48 hrs; type: cell-based, Canis lupus familiaris; settings: dog, read-out: TC50
Summary of the method: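 MDCK cells seeded at 25000 per well and cultured 24 h at 37 °C, 5% CO2. Threefold dilutions were added to the monolayer and culture continued 48 h. Cytopathic changes were recorded by observation, and TC50 was calculated by the Reed & Muench method.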

[6] = Selectivity index, ratio of TC50 for MDCK cells to IC50 for Influenza B virus jifang/13/97; type: toxicity, cell-based; settings: dog, read-out: Selectivity Index; summary of the method: as §1
Influenza B virus [7] = test: Antiviral activity against Influenza B virus jifang/13/97 infected in MDCK cells assessed as inhibition of virus-induced cytopathicity after 40 hrs; type: functional, organism-based; settings: jifang/13/97, MDCK; summary of the method: as §2
[8] = Selectivity index, ratio of TC50 for MDCK cells to IC50 for Influenza A virus (A/Tianjinjinnan/15/2009/H1N1); type: toxicity, cell-based; settings: dog, read-out: Selectivity Index; summary of the method: as §1
Influenza B virus [9] = test: Ratio of ribavirin IC50 to compound IC50 for Influenza B virus jifang/13/97 infected in MDCK cells; type: functional

Row | SMILES | selectivity ratio [1] | IC50 (Influenza A virus [2]) | selectivity ratio [3] | IC50 (Influenza A virus [4]) | CC50 at 48 h [5] | selectivity ratio [6] | IC50 (Influenza B virus [7]) | selectivity ratio [8] | Ratio IC50 (Influenza B virus [9])
1 | CCOC(=O)C1=C[C@@H](OC(CC)CC)[C@H](NC(C)=O)[C@@H](N)C1 [OSELTAMIVIR] | 1240 | 1 µg/mL (≈ 3.2 µM) | 448 | 2.81 µg/mL (≈ 8.99 µM) | 1260 µg/mL (≈ 4030 µM) |  |  |  | 
2 | C=C(C(=O)OCc1cn(Cc2cccc(Cl)c2)nn1)[C@@H]1CC[C@H](C)[C@@H]2CC(=O)C(C)=C2C1 |  | > 66.7 µg/mL |  | ≥ 66.7 µg/mL | 139 µg/mL (≈ 305 µM) | 2.1 | 66.7 µg/mL (≈ 147 µM) |  | 
3 | C=C(C(=O)NCc1cn(Cc2ccc(C)cc2)nn1)[C@@H]1CC[C@H](C)[C@@H]2CC(=O)C(C)=C2C1 |  | > 22.2 µg/mL | 5.91 | 17.5 µg/mL (≈ 40.5 µM) | 96.2 µg/mL (≈ 222 µM) | 8.25 | 11.8 µg/mL (≈ 27.2 µM) |  | 
4 | C=C(C(=O)OCc1cn(Cc2ccccc2Cl)nn1)[C@@H]1CC[C@H](C)[C@@H]2CC(=O)C(C)=C2C1 | 3.31 | 40.2 µg/mL (≈ 88.5 µM) |  | > 66.7 µg/mL | 115 µg/mL (≈ 254 µM) | 10.4 | 14.8 µg/mL (≈ 32.6 µM) | 1.98 | 
5 | C=C(C(=O)NCc1cn(Cc2ccc(OC)cc2)nn1)[C@@H]1CC[C@H](C)[C@@H]2CC(=O)C(C)=C2C1 |  | > 22.2 µg/mL | 10.5 | 14 µg/mL (≈ 31.2 µM) | 96.2 µg/mL (≈ 214 µM) | 8.25 | 11.8 µg/mL (≈ 26.2 µM) |  | 
6 | C=C(C(=O)O)[C@@H]1CC[C@H](C)[C@@H]2CC(=O)C(C)=C2C1 [PECHUELOIC ACID] | 25.8 |  | > 111 | 4650 µg/mL (≈ 18700 µM) | 248 µg/mL (≈ 999 µM) | > 4030 | 181 µg/mL (≈ 727 µM) | > 1340 | 
7 | C=C(C(=O)NCc1cn(Cc2cccc(OC)c2)nn1)[C@@H]1CC[C@H](C)[C@@H]2CC(=O)C(C)=C2C1 |  | > 22.2 µg/mL | 5.2 | 12.8 µg/mL (≈ 28.6 µM) | 66.7 µg/mL (≈ 149 µM) | 3.45 | 19.7 µg/mL (≈ 44 µM) |  | 
8 | C=C(C(=O)NCc1cn(Cc2ccccc2)nn1)[C@@H]1CC[C@H](C)[C@@H]2CC(=O)C(C)=C2C1 |  | > 22.2 µg/mL | 5.58 | 17.2 µg/mL (≈ 41.2 µM) | 96.2 µg/mL (≈ 230 µM) | 12.2 | 11.3 µg/mL (≈ 27 µM) |  | 
9 | C=C(C(=O)OCc1cn(Cc2ccc(F)cc2)nn1)[C@@H]1CC[C@H](C)[C@@H]2CC(=O)C(C)=C2C1 |  | > 22.2 µg/mL |  | > 22.2 µg/mL | 66.7 µg/mL (≈ 152 µM) | 9.1 | 8.98 µg/mL (≈ 20.5 µM) |  | 
10 | C=C(C(=O)OCc1cn(Cc2cccc(F)c2)nn1)[C@@H]1CC[C@H](C)[C@@H]2CC(=O)C(C)=C2C1 |  | > 22.2 µg/mL |  | > 22.2 µg/mL | 96.2 µg/mL (≈ 220 µM) | ≥ 4.3 | ≥ 22.2 µg/mL |  | 
11 | C=C(C(=O)OCc1cn(Cc2ccccc2)nn1)[C@@H]1CC[C@H](C)[C@@H]2CC(=O)C(C)=C2C1 |  | > 7.41 µg/mL |  | > 7.41 µg/mL | 28.6 µg/mL (≈ 68.2 µM) | ≥ 3.9 | ≥ 7.41 µg/mL |  | 
12 | C=C(C(=O)NCc1cn(Cc2ccc(Cl)cc2)nn1)[C@@H]1CC[C@H](C)[C@@H]2CC(=O)C(C)=C2C1 |  | > 2.47 µg/mL |  | > 2.47 µg/mL | 17.2 µg/mL (≈ 38.1 µM) | 8.55 | 2.09 µg/mL (≈ 4.61 µM) |  | >4
13 | C=C(C(=O)OCc1cn(Cc2cccc(C)c2)nn1)[C@@H]1CC[C@H](C)[C@@H]2CC(=O)C(C)=C2C1 |  | > 22.2 µg/mL | 3.76 | 12.3 µg/mL (≈ 28.4 µM) | 38.5 µg/mL (≈ 88.8 µM) | ≥ 4 | ≥ 9.54 µg/mL | 1.98 | 
14 | C=C(C(=O)NCc1cn(Cc2ccccc2C)nn1)[C@@H]1CC[C@H](C)[C@@H]2CC(=O)C(C)=C2C1 |  | > 22.2 µg/mL |  | > 22.2 µg/mL | 66.7 µg/mL (≈ 154 µM) | 4.55 | 15 µg/mL (≈ 34.7 µM) |  | 
15 | C=C(C(=O)NCc1cn(Cc2cccc(Cl)c2)nn1)[C@@H]1CC[C@H](C)[C@@H]2CC(=O)C(C)=C2C1 |  | > 7.41 µg/mL |  | > 7.41 µg/mL | 28.6 µg/mL (≈ 63.2 µM) | 3.9 | 7.41 µg/mL (≈ 16.4 µM) |  | >4
16 | C=C(C(=O)NCc1cn(Cc2ccccc2F)nn1)[C@@H]1CC[C@H](C)[C@@H]2CC(=O)C(C)=C2C1 |  | > 66.7 µg/mL |  | > 66.7 µg/mL | 116 µg/mL (≈ 265 µM) |  | > 66.7 µg/mL |  | 
17 | C=C(C(=O)OCc1cn(Cc2ccc(Cl)c(Cl)c2)nn1)[C@@H]1CC[C@H](C)[C@@H]2CC(=O)C(C)=C2C1 |  | > 7.41 µg/mL |  | > 7.41 µg/mL | 22.2 µg/mL (≈ 45.5 µM) |  | > 7.41 µg/mL |  | 
18 | C=C(C(=O)OCc1cn(Cc2ccc(C)cc2)nn1)[C@@H]1CC[C@H](C)[C@@H]2CC(=O)C(C)=C2C1 |  | > 22.2 µg/mL |  | > 22.2 µg/mL | 96.2 µg/mL (≈ 222 µM) | ≥ 4.32 | ≥ 22.2 µg/mL |  | 
19 | C=C(C(=O)OCc1cn(Cc2ccccc2C)nn1)[C@@H]1CC[C@H](C)[C@@H]2CC(=O)C(C)=C2C1 |  | > 22.2 µg/mL |  | > 22.2 µg/mL | 46.2 µg/mL (≈ 107 µM) | 2.55 | 18.8 µg/mL (≈ 43.4 µM) |  | 
20 | C=C(C(=O)OCc1cn(C2CCCCC2)nn1)[C@@H]1CC[C@H](C)[C@@H]2CC(=O)C(C)=C2C1 | ≥ 1.73 | ≥ 66.7 µg/mL | 1.73 | 66.7 µg/mL (≈ 162 µM) | 115 µg/mL (≈ 281 µM) | 6.5 | 18.5 µg/mL (≈ 45 µM) | 1.98 | 
21 | C=C(C(=O)NCc1cn(Cc2cccc(C)c2)nn1)[C@@H]1CC[C@H](C)[C@@H]2CC(=O)C(C)=C2C1 |  | > 22.2 µg/mL |  | > 22.2 µg/mL | 66.7 µg/mL (≈ 154 µM) | 5.7 | 11.8 µg/mL (≈ 27.2 µM) |  | 
22 | C=C(C(=O)NCc1cn(C2C=CCCC2)nn1)[C@@H]1CC[C@H](C)[C@@H]2CC(=O)C(C)=C2C1 (stereo partly drawn) |  | > 22.2 µg/mL | 9.86 | 9.75 µg/mL (≈ 23.9 µM) | 96.2 µg/mL (≈ 235 µM) | 7.85 | 13.4 µg/mL (≈ 32.8 µM) | 4.96 | 
23 | C=C(C(=O)OCc1cn(Cc2ccc(OC)cc2)nn1)[C@@H]1CC[C@H](C)[C@@H]2CC(=O)C(C)=C2C1 |  | > 22.2 µg/mL | 2.68 | 19.7 µg/mL (≈ 43.9 µM) | 46.2 µg/mL (≈ 103 µM) | ≥ 2.1 | ≥ 22.2 µg/mL | 2.08 | 
24 | C=C(C(=O)NCc1cn(C2CCCCC2)nn1)[C@@H]1CC[C@H](C)[C@@H]2CC(=O)C(C)=C2C1 |  | > 7.41 µg/mL |  | > 7.41 µg/mL | 38.5 µg/mL (≈ 93.7 µM) | 1.95 | 19.7 µg/mL (≈ 48.1 µM) | 1.73 | 
25 | C=C(C(=O)NCc1cn(Cc2cccc(F)c2)nn1)[C@@H]1CC[C@H](C)[C@@H]2CC(=O)C(C)=C2C1 |  | > 22.2 µg/mL |  | > 22.2 µg/mL | 66.7 µg/mL (≈ 153 µM) | 14.3 | 4.71 µg/mL (≈ 10.8 µM) |  | >4
26 | C=C(C(=O)OCc1cn(Cc2cccc(OC)c2)nn1)[C@@H]1CC[C@H](C)[C@@H]2CC(=O)C(C)=C2C1 |  | > 22.2 µg/mL |  | > 22.2 µg/mL | 96.2 µg/mL (≈ 214 µM) |  | > 22.2 µg/mL |  | 
27 | C=C(C(=O)OCc1cn(Cc2ccc(Cl)cc2)nn1)[C@@H]1CC[C@H](C)[C@@H]2CC(=O)C(C)=C2C1 |  | > 22.2 µg/mL |  | > 22.2 µg/mL | 66.7 µg/mL (≈ 147 µM) | 5.2 | 12.8 µg/mL (≈ 28.3 µM) |  | 

Source: ChEMBL document CHEMBL3124823, “1,2,3-Triazole-containing derivatives of rupestonic acid: click-chemical synthesis and antiviral activities against influenza viruses” (Eur J Med Chem, 2014)
